Laboratory results taken from ChEMBL document CHEMBL1157608, “The discovery of 4-{1-[({2,5-dimethyl-4-[4-(trifluoromethyl)benzyl]-3-thienyl}carbonyl)amino]cyclopropyl}benzoic acid (MK-2894), a potent and selective prostaglandin E2 subtype 4 receptor antagonist” (J Med Chem, 2010).
pIC50, pKi: −log10 of the molar value.

What was measured:
Rattus norvegicus [1] = experiment: Analgesic activity in po dosed Sprague-Dawley rat assessed as inhibition of carrageenan-induced mechanical hyperalgesia relative to control; assay type: functional
Summary of the method: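 SD rats given subplantar carrageenan; compound dosed orally as a single dose; mechanical hyperalgesia read at 3 h post carrageenan, 1 h post dose; inhibition expressed vs vehicle control; n = 10-20/group; 1-way ANOVA/Dunnett's.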

Rattus norvegicus [2] = species on record: Rattus norvegicus; experiment: Analgesic activity against complete Freund's adjuvant-induced Sprague-Dawley rat inflammatory pain assessed as inhibition of chronic paw swelling; assay type: functional
Summary of the method: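 Adjuvant-induced arthritis in rats: CFA injected into primary paw on day 0; oral dosing in 0.5% methocel once daily for 9 days starting day 9; secondary paw swelling measured; plasma levels taken 24 h after final dose; n = 7/group; 1-way ANOVA/Dunnett's vs vehicle.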

[3] = molecular target: Prostaglandin E2 receptor EP2 subtype (Homo sapiens, UniProt P43116); experiment: Displacement of [3H]PGE2 from human EP2 receptor expressed in HEK293-EBNA cells by scintillation counting; assay type: cell-based
Summary of the method: (§1)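 Radioligand binding on membranes from HEK 293(EBNA) clonal lines overexpressing each prostanoid receptor, using the respective 3H-prostaglandin or thromboxane ligand; EP4 binding also run with 10% human serum; Ki as means of at least three experiments (rEP2, rEP3 n = 1).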

[4] = molecular target: T1, Prostaglandin E2 receptor EP1 subtype (Homo sapiens, UniProt P34995); experiment: Displacement of [3H]PGE2 from human EP1 receptor expressed in HEK293-EBNA cells by scintillation counting; assay type: cell-based; summary of the method: as §1
T1 sequence (P34995 whole entry): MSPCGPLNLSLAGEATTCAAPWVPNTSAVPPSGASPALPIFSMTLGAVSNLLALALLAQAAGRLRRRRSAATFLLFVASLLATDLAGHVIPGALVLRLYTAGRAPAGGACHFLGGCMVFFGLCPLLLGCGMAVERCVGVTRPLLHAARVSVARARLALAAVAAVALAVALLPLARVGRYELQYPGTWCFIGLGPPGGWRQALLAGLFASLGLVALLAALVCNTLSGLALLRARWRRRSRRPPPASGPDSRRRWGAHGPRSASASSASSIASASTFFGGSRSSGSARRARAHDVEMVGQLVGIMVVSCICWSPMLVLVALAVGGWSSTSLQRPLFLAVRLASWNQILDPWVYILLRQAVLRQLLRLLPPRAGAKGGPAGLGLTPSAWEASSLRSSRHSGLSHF

[5] = molecular target: T2, Prostaglandin E2 receptor EP3 subtype (Homo sapiens, UniProt P43115); experiment: Displacement of [3H]PGE2 from human EP3 receptor expressed in HEK293-EBNA cells by scintillation counting; assay type: cell-based; summary of the method: as §1
T2 sequence (P43115 whole entry): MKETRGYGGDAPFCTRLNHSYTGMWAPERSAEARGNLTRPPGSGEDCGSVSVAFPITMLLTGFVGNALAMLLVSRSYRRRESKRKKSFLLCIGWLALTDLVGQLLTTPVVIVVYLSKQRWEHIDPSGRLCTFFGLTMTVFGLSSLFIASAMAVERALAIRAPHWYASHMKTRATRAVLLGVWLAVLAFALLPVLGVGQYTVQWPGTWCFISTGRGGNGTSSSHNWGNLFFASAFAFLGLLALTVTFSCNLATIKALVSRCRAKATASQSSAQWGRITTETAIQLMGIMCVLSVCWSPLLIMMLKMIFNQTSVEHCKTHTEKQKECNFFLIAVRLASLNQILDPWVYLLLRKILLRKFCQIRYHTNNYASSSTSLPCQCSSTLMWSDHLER

[6] = molecular target: T3, Prostaglandin D2 receptor (Homo sapiens, UniProt Q13258); experiment: Displacement of [3H]PGD2 from human DP1 receptor expressed in HEK293-EBNA cells by scintillation counting; assay type: cell-based; summary of the method: as §1
T3 sequence (Q13258 whole entry): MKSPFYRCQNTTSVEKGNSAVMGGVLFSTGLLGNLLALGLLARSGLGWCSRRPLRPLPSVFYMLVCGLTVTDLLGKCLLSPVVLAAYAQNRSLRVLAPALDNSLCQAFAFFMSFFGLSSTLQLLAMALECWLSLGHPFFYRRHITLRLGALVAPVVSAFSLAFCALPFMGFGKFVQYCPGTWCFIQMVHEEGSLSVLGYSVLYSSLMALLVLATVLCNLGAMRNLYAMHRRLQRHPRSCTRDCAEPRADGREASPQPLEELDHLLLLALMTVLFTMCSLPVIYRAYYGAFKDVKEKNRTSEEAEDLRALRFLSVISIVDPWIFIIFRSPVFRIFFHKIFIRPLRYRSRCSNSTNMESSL

[7] = molecular target: T4, Prostaglandin D2 receptor 2 (Homo sapiens, UniProt Q9Y5Y4); experiment: Displacement of [3H]PGD2 from human DP2 receptor expressed in HEK293-EBNA cells by scintillation counting; assay type: cell-based; summary of the method: as §1
T4 sequence (Q9Y5Y4 whole entry): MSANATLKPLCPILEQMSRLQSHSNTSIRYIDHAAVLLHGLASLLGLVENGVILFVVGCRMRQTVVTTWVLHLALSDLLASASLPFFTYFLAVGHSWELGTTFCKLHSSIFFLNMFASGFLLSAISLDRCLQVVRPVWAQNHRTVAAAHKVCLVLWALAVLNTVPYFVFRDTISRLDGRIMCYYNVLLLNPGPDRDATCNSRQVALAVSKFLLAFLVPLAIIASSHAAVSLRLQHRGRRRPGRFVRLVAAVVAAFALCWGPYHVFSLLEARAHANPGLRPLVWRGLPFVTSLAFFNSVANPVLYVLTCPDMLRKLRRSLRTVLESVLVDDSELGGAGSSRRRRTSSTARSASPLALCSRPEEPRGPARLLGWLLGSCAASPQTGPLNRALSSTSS

Prostacyclin receptor = Prostacyclin receptor (Homo sapiens, UniProt P43119); experiment: Displacement of [3H]iloprost from human IP receptor expressed in HEK293-EBNA cells by scintillation counting; assay type: cell-based; summary of the method: as §1
Thromboxane A2 receptor = molecular target: T5, Thromboxane A2 receptor (Homo sapiens, UniProt P21731); experiment: Displacement of [3H]SQ29548 from human TP receptor expressed in HEK293-EBNA cells by scintillation counting; assay type: cell-based; summary of the method: as §1
T5 sequence (P21731 whole entry): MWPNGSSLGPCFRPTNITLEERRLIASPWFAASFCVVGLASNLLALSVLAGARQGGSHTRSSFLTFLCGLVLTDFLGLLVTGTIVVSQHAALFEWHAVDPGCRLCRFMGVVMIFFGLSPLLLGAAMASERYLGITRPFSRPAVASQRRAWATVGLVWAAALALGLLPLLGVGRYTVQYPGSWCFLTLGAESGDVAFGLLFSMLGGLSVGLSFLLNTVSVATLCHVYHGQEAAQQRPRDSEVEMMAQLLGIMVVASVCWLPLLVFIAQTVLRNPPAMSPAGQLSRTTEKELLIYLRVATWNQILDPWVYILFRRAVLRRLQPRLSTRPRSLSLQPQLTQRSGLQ

[8] = molecular target: Prostaglandin F2-alpha receptor (Homo sapiens, UniProt P43088); experiment: Displacement of [3H]PGF2alpha from human FP receptor expressed in HEK293-EBNA cells by scintillation counting; assay type: cell-based; summary of the method: as §1
[9] = molecular target: T6, Prostaglandin E2 receptor EP4 subtype (Homo sapiens, UniProt P35408); experiment: Antagonist activity at human EP4 receptor expressed in HEK293 cells assessed as inhibition of PGE2-induced cAMP accumulation by scintillation proximity assay; assay type: functional, cell-based
Summary of the method: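 HEK 293 cells; inhibition of PGE2-induced cAMP accumulation measured, with and without 10% human serum; means of at least three experiments.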

[10] = molecular target: T6, Prostaglandin E2 receptor EP4 subtype; experiment: Displacement of [3H]PGE2 from human EP4 receptor expressed in HEK293-EBNA cells by scintillation counting; assay type: cell-based; summary of the method: as §1

Sequence of Prostaglandin F2-alpha receptor (P43088 whole entry): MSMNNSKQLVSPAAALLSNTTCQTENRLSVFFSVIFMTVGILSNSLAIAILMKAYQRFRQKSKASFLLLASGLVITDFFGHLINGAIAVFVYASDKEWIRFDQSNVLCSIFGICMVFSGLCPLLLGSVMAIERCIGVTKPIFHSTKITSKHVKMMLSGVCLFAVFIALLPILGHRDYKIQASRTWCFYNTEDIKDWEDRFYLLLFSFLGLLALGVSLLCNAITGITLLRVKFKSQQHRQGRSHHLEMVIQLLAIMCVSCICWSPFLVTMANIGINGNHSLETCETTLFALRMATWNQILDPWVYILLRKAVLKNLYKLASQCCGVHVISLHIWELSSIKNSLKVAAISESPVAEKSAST
Sequence of Prostaglandin E2 receptor EP2 subtype (P43116 whole entry): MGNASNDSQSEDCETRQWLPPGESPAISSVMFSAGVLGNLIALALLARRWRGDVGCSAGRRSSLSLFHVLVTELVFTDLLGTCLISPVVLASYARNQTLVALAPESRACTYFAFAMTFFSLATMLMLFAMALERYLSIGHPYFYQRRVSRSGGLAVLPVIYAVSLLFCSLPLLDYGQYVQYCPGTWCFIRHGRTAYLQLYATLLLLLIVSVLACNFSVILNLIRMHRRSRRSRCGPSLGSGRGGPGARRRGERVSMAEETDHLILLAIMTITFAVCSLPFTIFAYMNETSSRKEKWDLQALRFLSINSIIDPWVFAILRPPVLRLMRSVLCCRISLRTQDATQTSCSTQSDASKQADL
Sequence of Prostacyclin receptor (P43119 whole entry): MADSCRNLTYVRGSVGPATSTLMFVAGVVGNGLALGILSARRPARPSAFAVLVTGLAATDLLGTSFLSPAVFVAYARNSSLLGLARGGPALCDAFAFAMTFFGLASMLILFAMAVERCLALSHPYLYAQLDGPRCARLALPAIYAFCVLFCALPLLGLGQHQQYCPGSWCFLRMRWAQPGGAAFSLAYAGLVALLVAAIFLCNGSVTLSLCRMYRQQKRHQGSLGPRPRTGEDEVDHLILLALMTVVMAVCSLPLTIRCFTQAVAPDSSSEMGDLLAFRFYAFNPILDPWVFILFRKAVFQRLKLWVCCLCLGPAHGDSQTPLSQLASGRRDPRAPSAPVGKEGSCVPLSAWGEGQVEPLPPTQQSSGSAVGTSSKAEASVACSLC
T6 sequence (P35408 whole entry): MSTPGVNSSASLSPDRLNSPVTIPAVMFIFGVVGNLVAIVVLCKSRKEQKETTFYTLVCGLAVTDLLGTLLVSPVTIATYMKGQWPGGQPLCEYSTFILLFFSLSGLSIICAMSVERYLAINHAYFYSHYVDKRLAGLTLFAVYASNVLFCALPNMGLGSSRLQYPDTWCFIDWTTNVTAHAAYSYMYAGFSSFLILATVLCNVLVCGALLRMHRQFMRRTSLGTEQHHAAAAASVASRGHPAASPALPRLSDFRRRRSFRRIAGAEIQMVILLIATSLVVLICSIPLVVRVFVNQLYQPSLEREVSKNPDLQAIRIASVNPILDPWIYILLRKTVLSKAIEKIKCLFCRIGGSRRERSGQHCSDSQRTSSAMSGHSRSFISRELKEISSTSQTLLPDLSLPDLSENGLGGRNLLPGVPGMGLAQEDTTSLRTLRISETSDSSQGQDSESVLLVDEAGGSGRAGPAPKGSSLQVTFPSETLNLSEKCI

Row | SMILES | inhibition (INH) (Rattus norvegicus [1]) [%] | ED50 (Rattus norvegicus [2]) | pKi [3] | pKi [4] | pKi [5] | pKi [6] | pKi [7] | pKi (Prostacyclin receptor) | pKi (Thromboxane A2 receptor) | pKi [8] | pIC50 [9] | pKi [10]
1 | CS(=O)(=O)c1ccc(C2=C(c3ccc(F)c(F)c3)C(=O)OC2)cc1 | 70 | 0.5 mg/kg | – | – | – | – | – | – | – | – | – | –
2 | C[C@H](NC(=O)c1c(Cl)sc(Cl)c1Cc1cccc(Cl)c1)c1ccc(C(=O)O)cc1 | – | – | 6.13 | < 6.34 | < 6.34 | < 6.34 | < 6.34 | < 6.34 | < 6.34 | < 6.34 | 8.44 | –
3 | Cc1sc(C)c(C(=O)N[C@@H](C)c2ccc(C(=O)O)cc2)c1Cc1ccc(Cl)cc1 | – | – | 6.69 | < 5.67 | < 5.67 | < 5.67 | < 5.67 | < 5.67 | < 5.67 | < 5.67 | 8.27 | 8.54
4 | COc1cccc(OC)c1C1(C(=O)NS(=O)(=O)Cc2ccc(N3Cc4c(c(OCC(F)(F)F)c5cccnc5c4OCC(F)(F)F)C3=O)c(C)c2)CC1 | – | 0.003 mg/kg/day | – | – | – | – | – | – | – | – | – | –
5 | C[C@@H](NC(=O)c1c(Cl)sc(Cl)c1Cc1cccc(Cl)c1)c1ccc(C(=O)O)cc1 | – | – | 6.42 | < 6.65 | < 6.65 | < 6.65 | < 6.65 | < 6.65 | < 6.65 | < 6.65 | 8.74 | 9.06
6 | Cc1sc(C)c(C(=O)N[C@@H](C)c2ccc(C(=O)O)cc2)c1Cc1cccc(Cl)c1 | – | – | 6.33 | < 5.65 | < 5.65 | < 5.65 | < 5.65 | < 5.65 | < 5.65 | < 5.65 | 8.07 | –
7 | Cc1sc(C)c(C(=O)NC2(c3ccc(-c4nn[nH]n4)cc3)CC2)c1Cc1ccc(C(F)(F)F)cc1 | – | – | < 4.54 | < 6.30 | < 6.30 | < 6.30 | < 6.30 | < 6.30 | < 6.30 | < 6.30 | 8.64 | 9.20
8 | Cc1sc(C)c(C(=O)NC2(c3ccc(C(=O)O)cc3)CC2)c1Cc1cccc(C(F)(F)F)c1 | – | – | < 4.54 | < 5.30 | < 5.30 | < 5.30 | < 5.30 | < 5.30 | < 5.30 | < 5.30 | – | 9.12
9 | O=C(O)c1ccc(CNC(=O)c2c(Cl)sc(Cl)c2Cc2cccc(Cl)c2)cc1 | – | – | 7.37 | < 6.20 | < 6.20 | < 6.20 | < 6.20 | < 6.20 | < 6.20 | < 6.20 | 8.80 | 9.14
10 | C[C@H](NC(=O)c1cscc1Cc1cccc(Cl)c1)c1ccc(C(=O)O)cc1 | – | – | 7.80 | < 5.14 | < 5.14 | < 5.14 | < 5.14 | < 5.14 | < 5.14 | < 5.14 | 7.92 | 8.19
11 | Cc1sc(C)c(C(=O)N[C@@H](C)c2ccc(C(=O)O)cc2)c1Cc1ccc(C(F)(F)F)cc1 | – | – | 5.92 | < 5.26 | < 5.26 | < 5.26 | < 5.26 | < 5.26 | < 5.26 | < 5.26 | 8.35 | –
12 | Cc1sc(C)c(C(=O)N[C@@H](C)c2ccc(C(=O)O)cc2)c1Cc1cccc(C(F)(F)F)c1 | – | – | 6.10 | < 5.46 | < 5.46 | < 5.46 | < 5.46 | < 5.46 | < 5.46 | < 5.46 | 8.33 | 8.60
13 | CS(=O)(=O)c1ccc(C2=C(c3ccccc3)C(=O)OC2)cc1 [ROFECOXIB] | – | 0.7 mg/kg | – | – | – | – | – | – | – | – | – | –
